Results published in ChEMBL document CHEMBL3352338, “Development and biological evaluation of potent and selective c-KIT(D816V) inhibitors” (J Med Chem, 2014).
pIC50: −log10 of the molar value. The source made the active and inactive calls. No cut-off for these calls is given here.

Assays:
[1] = biological target: Glycogen synthase kinase-3 beta (Homo sapiens) (UniProt P49841); experiment: Inhibition of GSK3beta (unknown origin) at 1 uM by KINOMEscanning assay relative to control; values are per cent of control
[2] = biological target: T1, Mast/stem cell growth factor receptor Kit (Homo sapiens, UniProt P10721); experiment: Inhibition of c-KIT (unknown origin) at 1 uM by KINOMEscanning/auto inhibition assay; values are per cent of control
[3] = biological target: RAC-alpha serine/threonine-protein kinase (Homo sapiens) (UniProt P31749); experiment: Inhibition of AKT1 (unknown origin) at 1 uM by KINOMEscanning assay relative to control; values are per cent of control
[4] = Antiproliferative activity against human HMC-1.2 cells carrying V560G, D816V mutant assessed as cell growth inhibition by MTT assay; format: functional, cell-based
How it was run: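 Cell viability by MTT assay in imatinib-resistant HMC-1.2 human mast cells (V560G, D816V), 48 h exposure across a range of concentrations.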

[5] = biological target: T2, Inhibitor of nuclear factor kappa-B kinase subunit alpha (Homo sapiens) (UniProt O15111); experiment: Inhibition of IKKalpha (unknown origin) at 1 uM by KINOMEscanning assay relative to control; values are per cent of control
T2 sequence (whole entry): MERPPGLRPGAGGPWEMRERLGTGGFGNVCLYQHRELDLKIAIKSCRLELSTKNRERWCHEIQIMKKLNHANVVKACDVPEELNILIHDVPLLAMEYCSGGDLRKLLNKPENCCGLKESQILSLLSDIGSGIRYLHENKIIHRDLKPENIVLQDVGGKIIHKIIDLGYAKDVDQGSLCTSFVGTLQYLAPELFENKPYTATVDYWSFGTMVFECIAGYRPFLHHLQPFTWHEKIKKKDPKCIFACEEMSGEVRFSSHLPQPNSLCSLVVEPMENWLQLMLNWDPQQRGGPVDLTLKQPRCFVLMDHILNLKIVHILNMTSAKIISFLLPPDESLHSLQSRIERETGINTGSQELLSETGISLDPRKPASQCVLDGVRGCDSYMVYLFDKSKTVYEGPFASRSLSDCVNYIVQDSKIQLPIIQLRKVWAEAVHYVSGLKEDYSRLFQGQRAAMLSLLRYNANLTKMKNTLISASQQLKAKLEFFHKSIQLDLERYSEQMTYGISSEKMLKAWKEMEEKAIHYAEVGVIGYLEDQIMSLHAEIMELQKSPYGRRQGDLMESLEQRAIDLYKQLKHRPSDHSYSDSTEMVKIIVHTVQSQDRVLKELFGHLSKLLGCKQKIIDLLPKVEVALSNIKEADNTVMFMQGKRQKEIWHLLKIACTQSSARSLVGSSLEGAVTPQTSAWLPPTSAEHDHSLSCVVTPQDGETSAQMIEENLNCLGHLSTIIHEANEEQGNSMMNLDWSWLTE

[6] = biological target: Mitogen-activated protein kinase 14 (Homo sapiens) (UniProt Q16539); experiment: Inhibition of p38alpha (unknown origin) at 1 uM by KINOMEscanning assay relative to control; values are per cent of control
[7] = biological target: Tyrosine-protein kinase JAK1 (Homo sapiens) (UniProt P23458); experiment: Inhibition of JAK1 (unknown origin) at 1 uM by KINOMEscanning assay relative to control; values are per cent of control
[8] = tested on: Tyrosine-protein kinase ABL1 (Homo sapiens), P00519 [T315I]; experiment: Inhibition of ABL T315I mutant (unknown origin) at 1 uM by KINOMEscanning assay relative to control; values are per cent of control
[9] = biological target: Serine/threonine-protein kinase B-raf (Homo sapiens) (UniProt P15056); experiment: Inhibition of BRAF (unknown origin) at 1 uM by KINOMEscanning assay relative to control; values are per cent of control
[10] = biological target: Vascular endothelial growth factor receptor 2 (Homo sapiens) (UniProt P35968); experiment: Inhibition of VEGFR2 (unknown origin) at 1 uM by KINOMEscanning assay relative to control; values are per cent of control
[11] = biological target: Insulin-like growth factor 1 receptor (Homo sapiens) (UniProt P08069); experiment: Inhibition of IGF1R (unknown origin) at 1 uM by KINOMEscanning assay relative to control; values are per cent of control
[12] = biological target: Aurora kinase B (Homo sapiens) (UniProt Q96GD4); experiment: Inhibition of AURKB (unknown origin) at 1 uM by KINOMEscanning assay relative to control; values are per cent of control
[13] = biological target: T3, Inhibitor of nuclear factor kappa-B kinase subunit beta (Homo sapiens) (UniProt O14920); experiment: Inhibition of IKKbeta (unknown origin) at 1 uM by KINOMEscanning assay relative to control; values are per cent of control
T3 sequence (whole entry): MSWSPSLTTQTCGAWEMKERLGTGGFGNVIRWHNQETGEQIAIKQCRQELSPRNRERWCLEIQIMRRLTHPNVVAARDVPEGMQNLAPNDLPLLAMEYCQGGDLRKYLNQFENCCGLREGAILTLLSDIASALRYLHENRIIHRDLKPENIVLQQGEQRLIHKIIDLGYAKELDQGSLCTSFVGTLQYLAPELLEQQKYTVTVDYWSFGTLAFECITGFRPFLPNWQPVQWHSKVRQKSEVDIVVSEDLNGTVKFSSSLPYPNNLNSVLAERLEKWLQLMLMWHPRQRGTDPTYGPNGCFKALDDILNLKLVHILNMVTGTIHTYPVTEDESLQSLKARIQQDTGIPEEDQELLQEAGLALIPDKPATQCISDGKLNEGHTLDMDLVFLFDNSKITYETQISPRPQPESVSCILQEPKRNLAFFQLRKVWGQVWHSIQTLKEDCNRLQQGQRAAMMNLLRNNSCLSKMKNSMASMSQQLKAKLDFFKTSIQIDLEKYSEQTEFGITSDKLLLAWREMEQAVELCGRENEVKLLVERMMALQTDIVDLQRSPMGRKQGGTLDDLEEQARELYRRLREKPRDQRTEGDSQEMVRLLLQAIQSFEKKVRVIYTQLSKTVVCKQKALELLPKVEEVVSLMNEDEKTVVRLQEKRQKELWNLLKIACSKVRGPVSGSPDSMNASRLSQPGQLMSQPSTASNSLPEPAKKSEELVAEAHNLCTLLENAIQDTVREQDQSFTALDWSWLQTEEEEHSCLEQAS

[14] = biological target: T1, Mast/stem cell growth factor receptor Kit; details: 5 uM

T1 sequence (P10721 whole entry): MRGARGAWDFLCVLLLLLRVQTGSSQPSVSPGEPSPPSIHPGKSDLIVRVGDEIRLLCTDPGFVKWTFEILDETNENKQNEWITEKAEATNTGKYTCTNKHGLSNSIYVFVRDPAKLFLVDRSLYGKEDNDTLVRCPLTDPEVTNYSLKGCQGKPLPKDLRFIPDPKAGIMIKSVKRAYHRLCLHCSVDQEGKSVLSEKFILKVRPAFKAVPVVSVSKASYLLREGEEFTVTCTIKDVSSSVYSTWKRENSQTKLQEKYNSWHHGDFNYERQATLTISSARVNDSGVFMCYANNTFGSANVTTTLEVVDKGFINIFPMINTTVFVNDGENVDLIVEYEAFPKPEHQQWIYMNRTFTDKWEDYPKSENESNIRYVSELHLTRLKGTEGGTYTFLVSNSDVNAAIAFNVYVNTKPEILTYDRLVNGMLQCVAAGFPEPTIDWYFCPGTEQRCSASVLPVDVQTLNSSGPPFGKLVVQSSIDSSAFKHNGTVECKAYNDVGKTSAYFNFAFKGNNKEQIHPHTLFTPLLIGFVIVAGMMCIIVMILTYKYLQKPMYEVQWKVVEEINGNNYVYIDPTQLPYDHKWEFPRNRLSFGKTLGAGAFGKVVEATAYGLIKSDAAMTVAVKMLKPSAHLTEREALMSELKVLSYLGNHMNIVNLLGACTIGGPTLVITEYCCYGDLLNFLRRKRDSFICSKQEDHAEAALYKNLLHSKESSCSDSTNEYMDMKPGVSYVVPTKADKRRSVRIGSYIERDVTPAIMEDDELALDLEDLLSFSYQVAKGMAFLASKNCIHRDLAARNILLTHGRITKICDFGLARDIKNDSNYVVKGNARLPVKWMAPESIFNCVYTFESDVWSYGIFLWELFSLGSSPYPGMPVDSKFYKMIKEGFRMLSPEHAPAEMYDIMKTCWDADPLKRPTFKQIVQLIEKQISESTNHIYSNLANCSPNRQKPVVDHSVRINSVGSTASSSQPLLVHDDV
Sequence of RAC-alpha serine/threonine-protein kinase (Homo sapiens) (P31749 whole entry): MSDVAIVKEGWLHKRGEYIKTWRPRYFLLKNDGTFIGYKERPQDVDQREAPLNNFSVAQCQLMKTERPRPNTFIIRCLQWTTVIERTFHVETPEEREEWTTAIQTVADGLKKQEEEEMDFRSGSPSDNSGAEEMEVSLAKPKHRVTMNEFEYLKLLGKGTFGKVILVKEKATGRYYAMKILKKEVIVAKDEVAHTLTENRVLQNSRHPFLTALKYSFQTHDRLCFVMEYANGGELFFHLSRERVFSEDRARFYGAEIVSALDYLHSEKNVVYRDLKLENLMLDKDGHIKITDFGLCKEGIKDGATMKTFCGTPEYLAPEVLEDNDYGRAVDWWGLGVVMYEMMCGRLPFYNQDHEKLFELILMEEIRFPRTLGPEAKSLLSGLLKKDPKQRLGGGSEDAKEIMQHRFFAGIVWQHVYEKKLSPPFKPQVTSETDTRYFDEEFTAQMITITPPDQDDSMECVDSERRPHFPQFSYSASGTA
Sequence of Insulin-like growth factor 1 receptor (Homo sapiens) (P08069 31-736 limits assumed): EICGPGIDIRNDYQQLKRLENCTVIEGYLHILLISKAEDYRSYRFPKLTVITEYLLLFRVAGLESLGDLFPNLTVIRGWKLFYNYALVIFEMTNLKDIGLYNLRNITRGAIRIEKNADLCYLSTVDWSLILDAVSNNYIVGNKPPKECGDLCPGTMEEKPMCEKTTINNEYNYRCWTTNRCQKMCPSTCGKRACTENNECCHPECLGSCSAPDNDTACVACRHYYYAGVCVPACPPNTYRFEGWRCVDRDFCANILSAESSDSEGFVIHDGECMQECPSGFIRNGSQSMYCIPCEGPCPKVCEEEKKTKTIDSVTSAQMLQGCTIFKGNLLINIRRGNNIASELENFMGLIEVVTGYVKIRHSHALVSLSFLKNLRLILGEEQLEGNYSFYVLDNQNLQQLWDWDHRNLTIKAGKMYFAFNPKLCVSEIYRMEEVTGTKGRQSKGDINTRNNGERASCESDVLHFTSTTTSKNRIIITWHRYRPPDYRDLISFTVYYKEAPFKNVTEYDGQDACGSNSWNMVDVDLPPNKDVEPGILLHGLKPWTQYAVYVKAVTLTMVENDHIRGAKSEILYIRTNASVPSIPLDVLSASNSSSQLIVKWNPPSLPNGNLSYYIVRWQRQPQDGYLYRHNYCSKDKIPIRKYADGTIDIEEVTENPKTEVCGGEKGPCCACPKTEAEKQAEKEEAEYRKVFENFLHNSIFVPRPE
Sequence of Insulin-like growth factor 1 receptor (Homo sapiens) (P08069 741-1367 limits assumed): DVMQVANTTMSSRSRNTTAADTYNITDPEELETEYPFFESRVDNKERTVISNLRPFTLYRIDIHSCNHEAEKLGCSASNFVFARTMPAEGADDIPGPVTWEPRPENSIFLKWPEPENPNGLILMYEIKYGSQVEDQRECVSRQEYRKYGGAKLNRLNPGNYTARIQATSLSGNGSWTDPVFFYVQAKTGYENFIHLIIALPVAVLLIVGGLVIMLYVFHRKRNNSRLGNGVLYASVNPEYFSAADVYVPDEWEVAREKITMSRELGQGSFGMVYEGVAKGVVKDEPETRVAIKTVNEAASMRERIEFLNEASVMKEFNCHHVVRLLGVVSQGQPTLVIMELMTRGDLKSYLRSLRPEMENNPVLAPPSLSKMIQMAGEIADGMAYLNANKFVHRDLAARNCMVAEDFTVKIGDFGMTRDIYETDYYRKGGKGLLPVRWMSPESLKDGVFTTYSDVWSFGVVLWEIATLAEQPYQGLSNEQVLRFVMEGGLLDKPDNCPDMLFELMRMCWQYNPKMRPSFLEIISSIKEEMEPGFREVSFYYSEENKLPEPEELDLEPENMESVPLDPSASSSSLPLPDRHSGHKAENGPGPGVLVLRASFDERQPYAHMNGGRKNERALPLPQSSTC
Sequence of Vascular endothelial growth factor receptor 2 (Homo sapiens) (P35968 whole entry): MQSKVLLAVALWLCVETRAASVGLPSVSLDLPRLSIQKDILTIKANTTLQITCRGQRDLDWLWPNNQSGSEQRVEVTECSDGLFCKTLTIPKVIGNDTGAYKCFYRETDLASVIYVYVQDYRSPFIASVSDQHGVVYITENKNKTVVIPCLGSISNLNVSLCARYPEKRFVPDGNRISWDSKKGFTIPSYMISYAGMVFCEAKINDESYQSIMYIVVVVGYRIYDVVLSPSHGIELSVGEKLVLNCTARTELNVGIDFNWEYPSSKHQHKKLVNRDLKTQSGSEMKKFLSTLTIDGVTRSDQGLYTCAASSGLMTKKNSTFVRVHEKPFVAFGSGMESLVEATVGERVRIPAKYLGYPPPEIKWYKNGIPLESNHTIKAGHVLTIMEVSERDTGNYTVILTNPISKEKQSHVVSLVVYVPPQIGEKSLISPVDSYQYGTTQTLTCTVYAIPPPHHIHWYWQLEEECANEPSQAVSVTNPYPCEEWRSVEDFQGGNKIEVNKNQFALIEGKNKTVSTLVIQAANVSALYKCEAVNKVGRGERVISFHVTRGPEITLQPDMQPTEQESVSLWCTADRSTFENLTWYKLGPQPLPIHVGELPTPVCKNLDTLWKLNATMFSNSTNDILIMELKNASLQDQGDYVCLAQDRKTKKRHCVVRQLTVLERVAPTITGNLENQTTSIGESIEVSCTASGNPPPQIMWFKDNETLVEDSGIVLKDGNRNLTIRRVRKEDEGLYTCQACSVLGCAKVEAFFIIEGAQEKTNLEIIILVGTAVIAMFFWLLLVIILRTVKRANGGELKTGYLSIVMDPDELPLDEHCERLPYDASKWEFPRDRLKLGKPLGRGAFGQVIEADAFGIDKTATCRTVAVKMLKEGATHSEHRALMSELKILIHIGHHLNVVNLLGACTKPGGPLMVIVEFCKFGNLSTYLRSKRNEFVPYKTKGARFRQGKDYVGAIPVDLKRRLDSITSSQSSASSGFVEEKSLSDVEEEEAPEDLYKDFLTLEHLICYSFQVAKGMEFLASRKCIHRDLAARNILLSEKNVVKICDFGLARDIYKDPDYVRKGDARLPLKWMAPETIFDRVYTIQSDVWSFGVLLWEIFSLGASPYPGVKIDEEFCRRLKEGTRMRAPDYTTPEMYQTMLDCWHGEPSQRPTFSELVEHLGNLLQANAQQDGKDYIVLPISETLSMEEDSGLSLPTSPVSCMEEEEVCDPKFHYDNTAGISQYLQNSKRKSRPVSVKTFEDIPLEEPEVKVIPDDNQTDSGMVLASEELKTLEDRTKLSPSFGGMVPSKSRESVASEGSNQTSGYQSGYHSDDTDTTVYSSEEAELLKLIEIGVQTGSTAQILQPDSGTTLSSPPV
Sequence of Mitogen-activated protein kinase 14 (Homo sapiens) (Q16539 whole entry): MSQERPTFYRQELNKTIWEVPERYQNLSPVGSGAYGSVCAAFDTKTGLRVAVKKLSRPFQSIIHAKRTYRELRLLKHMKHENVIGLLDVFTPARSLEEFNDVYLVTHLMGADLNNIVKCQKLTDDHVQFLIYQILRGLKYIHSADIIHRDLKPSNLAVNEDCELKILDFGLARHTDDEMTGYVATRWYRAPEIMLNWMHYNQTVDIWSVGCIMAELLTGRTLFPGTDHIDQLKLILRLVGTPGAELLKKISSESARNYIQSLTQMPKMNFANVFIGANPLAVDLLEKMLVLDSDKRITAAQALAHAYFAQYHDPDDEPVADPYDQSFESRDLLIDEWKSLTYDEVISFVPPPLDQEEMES
Sequence of Glycogen synthase kinase-3 beta (Homo sapiens) (P49841 whole entry, looked up): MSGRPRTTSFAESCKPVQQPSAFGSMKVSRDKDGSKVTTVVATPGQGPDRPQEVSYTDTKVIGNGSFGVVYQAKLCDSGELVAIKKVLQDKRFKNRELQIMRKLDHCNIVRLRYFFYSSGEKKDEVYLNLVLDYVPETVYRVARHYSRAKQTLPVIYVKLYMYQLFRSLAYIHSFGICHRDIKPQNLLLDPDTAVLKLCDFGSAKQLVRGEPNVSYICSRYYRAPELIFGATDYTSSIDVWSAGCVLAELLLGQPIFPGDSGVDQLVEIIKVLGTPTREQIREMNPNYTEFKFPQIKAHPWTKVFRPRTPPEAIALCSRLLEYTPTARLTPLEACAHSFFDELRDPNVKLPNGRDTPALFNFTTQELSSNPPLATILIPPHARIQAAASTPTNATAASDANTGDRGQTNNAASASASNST

SMILES	residual activity [1] [%]	residual activity [2] [%]	residual activity [3] [%]	pIC50 [4]	residual activity [5] [%]	residual activity [6] [%]	residual activity [7] [%]	residual activity [8] [%]	residual activity [9] [%]	residual activity [10] [%]	residual activity [11] [%]	residual activity [12] [%]	residual activity [13] [%]	inhibition [14]
COc1ccc(-c2c[nH]c3ncc(-c4ccc(C(=O)N5CCOCC5)c(N)c4)cc23)cc1OC	63	76	100	5.70	2.2	94	100	17	78	79	96	44	0.75	
COc1cc(-c2c[nH]c3ncc(-c4cccc(N)c4)cc23)cc(OC)c1OC	64	53	87	6.09	46	100	71	47	28	96	100	31	22	Active
COc1ccc(-c2cnc3[nH]cc(-c4ccc(OC)c(OC)c4)c3c2)cc1N	87	65	92	6.06	26	93	93	54	83	79	79	85	31	Active
COc1ccc(-c2cnc3[nH]cc(-c4ccc(OC)c(OC)c4)c3c2)cc1OC	94	48	100	6.12	10	96	100	51	81	96	100	82	12	Active
COc1ccc(-c2c[nH]c3ncc(-c4cc(OC)c(OC)c(OC)c4)cc23)cc1OC	64	42	98	6.04	70	100	92	48	78	97	91	92	69	Active
